The test system of one data set is BMDMs. Kind of data set: Endocytosis mode of FITC-BLKR with endocytosis inhibitors. Type of data set: cell-based, mouse. The following applies: FITC-BLKR 16 μM, 15 min; EIPA 50 μM, CPZ 40 μM, Filipin III 5 μg ml^−1; n = 3.
In a further data set the test system is MRE-induced ALI. Kind of data set: Comparison with ceftazidime in MRE-infected mice. It counts as in vivo, mouse. The following applies: ceftazidime/avibactam 32/8 mg kg^−1 subcutaneous every 12 hours; n = 12.
The next data set deals with RAW264.7. The data set can be described thus: Cytocompatibility, MTT assay. Type of data set: cell-based, murine. The settings on record: 24 h, n = 9. The method, boiled down: (§1)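 Cell lines grown with 10% FBS and 1% penicillin-streptomycin. Seeded at 1 × 10^4 cells per well and allowed 24 hours to attach. Medium then replaced with fresh medium containing test peptide at a range of concentrations. Viability read by MTT after 24 hours of co-incubation.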

A further data set has as its system DC2.4. The data set can be described thus: Cytocompatibility, MTT assay. It counts as cell-based, murine. The following applies: 24 h, n = 9. Put shortly: as §1
For orientation: Formazan colour is commonly taken as a measure of viable cells.

The test system of data set [1] is human bronchial epithelial cells (BEAS-2B). Kind of data set: Cytocompatibility, MTT assay. It counts as cell-based. The settings on record: 24-hour coincubation. Put shortly: as §1
In another data set the test system is healthy mice. The data set can be described thus: Immunomodulation and toxicity in healthy mice. Type of data set: in vivo, mouse.
Data set [2] concerns multidrug-resistant Escherichia coli (MRE). Kind of data set: MIC against MRE. The following applies: n = 3 biologically replicates. Type of data set: cell-based.
The test system of data set [3] is HS-5 (human marrow stromal cells). The data set can be described thus: Cytocompatibility, MTT assay. The settings on record: 24 h, n = 9. It counts as cell-based. Put shortly:
as §1

In data set [4] the test system is human embryonic kidney (HEK) 293T. Kind of data set: Cytocompatibility, MTT assay. Type of data set: cell-based. The settings on record: 24 h, n = 9. The method, boiled down: as §1
The nature of data set [5]: Pharmacokinetic study of SPRAY-BLKR-NPs in ALI mice. It counts as in vivo, mouse.
The subject of another data set is red blood cells (RBCs). Kind of data set: Hemolysis assay. The settings on record: 3 hours, 37°C, PBS; for hemolytic activity: 256 μM, n = 9. It counts as cell-based, New Zealand rabbit. Put shortly: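 Freshly drawn rabbit blood diluted tenfold in PBS. RBCs pelleted and washed eight times with PBS. Peptide stocks made in PBS at 512 μM and diluted twofold six times. RBCs incubated with peptide for 3 hours at 37°C; 1% Triton X-100 as positive control, PBS as negative control. Samples spun at 10,000 rpm for 10 min; hemolysis calculated from supernatant absorbance at 570 nm.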

The nature of data set [6]: Pulmonary biodistribution of FITC-labeled peptide, CLSM. The settings on record: 128 μM, 50 μl intratracheal, 1 h. Type of data set: in vivo, mouse. Put shortly: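 Acute lung injury induced in BALB/c mice by intratracheal LPS (10 mg kg^−1). FITC-labelled peptide (128 μM, 50 μl) then given intratracheally, n = 3. Lungs taken 1 hour after dosing. Sections stained for CD68 (macrophages) with DAPI counterstain and imaged by confocal microscopy.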

The subject of data set [7] is bone marrow–derived macrophages (BMDMs). The data set can be described thus: M2 macrophage polarization of BMDMs, CD206/CD86 flow cytometry. It counts as cell-based, mouse. The following applies: M1 positive control LPS 10 ng ml^−1 and IFN-γ 20 ng ml^−1. On the technique in general: In flow cytometry, cells or beads pass a laser one at a time.

Converted amounts (≈) assume the structure as drawn. Where a SMILES comes first, the peptide text is derived from it. The star is where a group is joined. Phenylacetyl(4-Ph) = O=C(Cc1ccc(-c2ccccc2)cc1)* Some results are limits rather than exact numbers.

For `CCCCC[C@@H](O)[C@H]1C(=O)O[C@H](C)[C@@H](O)/C=C/C=C/C=C/C=C/C=C(\C)[C@@H](O)C[C@H](O)C[C@H](O)C[C@H](O)C[C@H](O)C[C@H](O)C[C@@H]1O` [Filipin III], the “loss of BLKR uptake quantified by FITC intensity” value (“loss of BLKR uptake quantified” below) in the data set with BMDMs is 43.01%.
In the case of `CC(C)(O/N=C(\C(=O)N[C@@H]1C(=O)N2C(C(=O)[O-])=C(C[n+]3ccccc3)CS[C@H]12)c1csc(N)n1)C(=O)O` [Ceftazidime], the 2-day survival rate with MRE-induced ALI worked out at 58.3%.
Take `CN(C)CCCN1c2ccccc2Sc2ccc(Cl)cc21` [CPZ, chlorpromazine]: the “loss of BLKR uptake quantified” value with BMDMs is given as 24.47%.
With `CC(C)C[C@H](NC(=O)[C@H](Cc1ccccc1)NC(=O)[C@H](Cc1ccccc1)NC(=O)Cc1ccc(-c2ccccc2)cc1)C(=O)N[C@@H](CCCCN)C(=O)N[C@@H](CCCNC(=N)N)C(=O)N[C@H](C(=O)N[C@@H](Cc1c[nH]c2ccccc12)C(=O)N[C@@H](CCCCN)C(=O)N[C@@H](CCCNC(=N)N)C(=O)O)C(C)C` [BLKR] ({Phenylacetyl(4-Ph)}-FFLKRVWKR-OH), in the data set with RAW264.7, the “cytotoxicity, RAW264.7” value is “no significant cytotoxicity”. Besides, the “cytotoxicity, DC2.4” value with DC2.4 is given as “no significant cytotoxicity”. The “cytotoxicity toward BEAS-2B” value in data set [1] was “no notable cytotoxicity”. In addition, the “monocyte infiltration in the alveolar site, histology” value in the data set on healthy mice (128 or 256 μM, 50 μl twice) is “no monocyte infiltration was observed”. In the data set on healthy mice (512 or 1204 μM), the “inflammatory cell infiltration in lung, histology” value is listed as “inflammatory cell infiltration occurred in lung”. In addition, in the data set with healthy mice (all the tested concentrations, n = 3), the “monocyte percentage in peripheral blood” value is “no elevation of monocyte percentage”. Further, the “MIC against MRE” value in data set [2] stood at 16 µM (≈ 23.6 µg/mL). The “cytotoxicity, HS-5” value in [3] is listed as “no significant cytotoxicity”. Besides, in [4], the “cytotoxicity, HEK 293T” value is “no significant cytotoxicity”. Moreover, the “BLKR left in entire respiratory tract” value in data set [5] (ALI mice, single dose 18.42 μg per mouse, 12 hours after administration) is reported as ~10%. Moreover, in [5] (within 24 hours), the “pulmonary area under the curve relative to kidney” value is > 154.13 times and the “pulmonary area under the curve relative to liver” value is given as “more than 47.90 times”. Further, the hemolytic activity result in the data set on red blood cells (RBCs) is listed as “no detectable hemolytic activity”.
On to `CCN(c1nc(N)c(C(=O)NC(=N)N)nc1Cl)C(C)C` [EIPA, ethyl-isopropyl-amiloride], for which the “loss of BLKR uptake quantified” value in the data set with BMDMs was 22.14%.
As to `CC[C@H](C)[C@H](NC(=O)[C@H](CCCCN)NC(=O)[C@H](Cc1ccccc1)NC(=O)[C@H](Cc1ccccc1)NC(=O)Cc1ccc(-c2ccccc2)cc1)C(=O)N[C@H](C(=O)N[C@@H](CCCCN)C(=O)N[C@H](C(=O)N[C@@H](C)C(=O)N[C@@H](CCCCN)C(=O)O)C(C)C)[C@@H](C)CC` [BKII] ({Phenylacetyl(4-Ph)}-FFKIIKVAK-OH), the “cytotoxicity toward BEAS-2B” value in data set [1] was “no notable cytotoxicity”. Also, the hemolytic activity entry in the data set on red blood cells (RBCs) was “no detectable hemolytic activity”.
In the data set on red blood cells (RBCs) (128 μM), `CC[C@H](C)[C@H](NC(=O)[C@H](CC(C)C)NC(=O)[C@H](CCCNC(=N)N)NC(=O)[C@H](Cc1ccccc1)NC(=O)[C@H](Cc1ccccc1)NC(=O)Cc1ccc(-c2ccccc2)cc1)C(=O)N[C@@H](CCCNC(=N)N)C(=O)N[C@@H](Cc1ccc(O)cc1)C(=O)N[C@@H](CCSC)C(=O)N[C@@H](C)C(=O)N[C@@H](CCCCN)C(=O)O` [BRLI] ({Phenylacetyl(4-Ph)}-FFRLIRYMAK-OH) gave a hemolysis rate of 7.49%.
Take `CC(C)C[C@H](N)C(=O)N[C@@H](CCCCN)C(=O)N[C@@H](CCCNC(=N)N)C(=O)N[C@H](C(=O)N[C@@H](Cc1c[nH]c2ccccc12)C(=O)N[C@@H](CCCCN)C(=O)N[C@@H](CCCNC(=N)N)C(=O)O)C(C)C` [LKR] (H-LKRVWKR-OH): the “accumulation in injured lung tissue” value in [6] was “extremely little accumulation”.
As to lipopolysaccharide [LPS], the “CD86+ macrophage in the total population” value in data set [7] is “more than 80%”.

The values are drawn from publication PMC11397428 (Science Advances, 2024).
